ChEMBL document CHEMBL1123945, “Dimethylsulfonium and thiolanium analogues of the muscarinic agent oxotremorine” (J Med Chem, 1988)

Legend:
Cavia porcellus [1] = organism: Cavia porcellus; assay: In vitro muscarinic activity was measured on isolated guinea pig ileum; assay type: functional
Summary of the method: (§1)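 Guinea pig ileum segments in Tyrode solution pH 7.4, 37 °C, with 0.3 mM hexamethonium. Isotonic contractions at 1 g tension. Cumulative concentration–response curves, concentration raised stepwise by a factor of 2.15. Means ± SE over tissues.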

Cavia porcellus [2] = organism: Cavia porcellus; assay: In vitro muscarinic activity was measured on isolated guinea pig urinary bladder; assay type: functional
Summary of the method: (§2)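 Guinea pig urinary bladder strips in Tyrode solution pH 7.4, 37 °C, containing 0.3 mM hexamethonium. Isotonic recording at 1 g tension. Cumulative concentration–response curves, concentration raised stepwise by a factor of 3.16.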

Cavia porcellus [3] = organism: Cavia porcellus; assay: Relative efficacy of compound was determined in guinea pig iluem; assay type: functional
Cavia porcellus [4] = organism: Cavia porcellus; assay: Relative efficacy of compound was determined in guinea pig urinary bladder; assay type: functional
Cavia porcellus [5] = organism: Cavia porcellus; assay: Dissociation constant of the drug-receptor complex was measured in guinea pig urinary bladder; assay type: functional
Mus musculus = assay: Sialalogic activity was measured in mice after intravenous administration; assay type: functional
Summary of the method: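 Male Swiss-Webster mice (24–30 g). Drugs in 0.9% NaCl given iv in the tail. Salivation was scored by blotting the mouth onto absorbent tissue during the first 10 min. ED50 by the up-and-down method, six or more animals per determination.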

[6] = (§3) Acute toxicity was measured in mice; assay type: organism-based; conditions: mouse, in vivo
Summary of the method: (§4)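 Male Swiss-Webster mice, 24-30 g. Drug dissolved in 0.9% NaCl, given iv in the tail. LD50 estimated by the up-and-down method, using six or more animals per determination. Mortality counted at 1 h.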

[7] = biological target: Muscarinic acetylcholine receptor; assay: Binding affinity to Muscarinic acetylcholine receptor in rat cerebral cortex; assay type: tissue-based
[8] = biological target: T1, Muscarinic acetylcholine receptor (Rattus norvegicus) (UniProt P08482+P08483+P08485+P08911+P10980); assay: Percentage of high affinity sites was determined in rat cerebral cortex; assay type: tissue-based
[9] = biological target: T1, Muscarinic acetylcholine receptor (Rattus norvegicus); assay: Low affinity dissociation constant to Muscarinic acetylcholine receptor in rat cerebral cortex; assay type: tissue-based
[10] = biological target: T1, Muscarinic acetylcholine receptor (Rattus norvegicus); assay: High affinity dissociation constant to Muscarinic acetylcholine receptor in rat cerebral cortex; assay type: tissue-based
[11] = Equipotent molar ratio measured on frog rectus abdominis; assay type: functional, Rectus abdominis muscle
Summary of the method: (§5)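 Frog rectus abdominis in aerated Clark-Ringer solution pH 7.4 at 22 °C. Noncumulative concentration–response curves, 5 min exposure per concentration. Isotonic contractions recorded.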

Cavia porcellus [12] = organism: Cavia porcellus; assay: Dissociation constant of the drug-receptor complex was measured in guinea pig ileum; assay type: functional
[13] = In vitro nicotinic activity was measured on frog rectus abdominis; assay type: functional, tissue-based, Rectus abdominis muscle; summary of the method: as §5
[14] = The equipotent molar ratio (EPMR) relative to oxotremorine on isolated guinea pig; assay type: functional; conditions: in the assay text read “relative to carbachol” for “relative to oxotremorine”; summary of the method: as §1
[15] = The equipotent molar ratio (EPMR) relative to oxotremorine on isolated guinea urinary bladder; assay type: functional; conditions: in the assay text read “relative to carbachol” for “relative to oxotremorine”; summary of the method: as §2
[16] = as §3; conditions: mouse, in vivo; summary of the method: as §4
Cavia porcellus [17] = organism: Cavia porcellus; assay: Relative efficacy of compound was determined was determined in guinea pig bladder; assay type: functional
[18] = Equipotent molar ratio (EPMR) was measured on frog rectus abdominis; assay type: functional, Rectus abdominis muscle; summary of the method: as §5
[19] = Ratio of equipotent molar ratio (EPMR) of frog rectus to EPMR of guinea pig ileum; assay type: functional

Row | Compound | EC50 (Cavia porcellus [1]) | EC50 (Cavia porcellus [2]) | Efficacy (Cavia porcellus [3]) | Efficacy (Cavia porcellus [4]) | Kd (Cavia porcellus [5]) | ED50 (Mus musculus) | LD50 [6] | IC50 [7] | Binding [8] | KL [9] | KH [10] | Ratio [11] | Kd (Cavia porcellus [12]) | EC50 [13] | Ratio [14] | Ratio [15] | LD50 [16] | Efficacy (Cavia porcellus [17]) | Ratio [18] | Ratio [19]
1 | C[N+](C)(C)CC#CCN1CCCC1=O.[I-] [OXOTREMORINE METHIODIDE] | 0.023 µM | 0.37 µM | 0.95 | 0.88 | 4.3 µM | 0.058 µmol/kg | 1 µmol/kg | 1.2 µM | 31.3% | 5.4 µM | 0.019 µM | 2.1 | 2.9 µM |  |  |  |  |  |  | 
2 | O=C1CCCN1CC#CC[S+]1CCCC1.[Cl-] | 0.25 µM | 1.2 µM | 0.054 | 0.057 | 1.1 µM | 0.35 µmol/kg | 2.2 µmol/kg | 0.31 µM | 37% | 0.99 µM | 0.069 µM | 1.4 | 1.3 µM | 5 µM | 2.1 | 2.3 |  |  |  | 
3 | C[N+](C)(C)CCOC(N)=O.[Cl-] [CARBACHOL] |  |  | 1 | 1 |  | 0.083 µmol/kg |  |  |  |  |  |  |  | 3.8 µM |  |  | 1.7 µmol/kg |  |  | 
4 | C[S+](C)CC#CCN1CCCC1=O.[Cl-] | 0.029 µM | 0.2 µM | 0.41 |  | 1.3 µM | 0.024 µmol/kg | 2.8 µmol/kg | 0.8 µM | 28.4% | 2.2 µM | 0.011 µM |  | 1.5 µM | 29 µM | 0.24 | 0.32 |  | 0.48 | 8.1 | 33.8
5 | O=C1CCC(=O)N1CC#CC[S+]1CCCC1.[Cl-] | 7.9 µM |  | 0.0061 |  | 13.1 µM |  | 3.5 µmol/kg | 3.3 µM |  |  |  | 18 | 7.5 µM | 66.2 µM | 81 |  |  |  |  | 
6 | C[S+](C)CC#CCN1C(=O)CCC1=O.[Cl-] | 0.41 µM | 1.7 µM | 0.11 | 0.15 | 5.9 µM | 0.48 µmol/kg | 70 µmol/kg | 5.4 µM | 27.4% | 12.7 µM | 0.19 µM | 692 | 6.9 µM | 2600 µM | 4.1 | 3.7 |  |  |  | 
